ChEMBL document CHEMBL1137710, “Synthesis and in vitro antitumor activity of new quinoxaline derivatives” (2009)

Key:
Type in all cases: functional
[1] = system: HL-60(TB); test: Growth inhibition of human HL-60(TB) cells after 48 hrs by sulforhodamine B assay; details: HL-60, 48 h
Outline: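 Tested only on compounds active in a three-line prescreen, in the NCI 60-human-tumour-cell-line panel over a 5-log dose range. Values come from dose–response curves as log10 molar GI50, the concentration inhibiting 50% net cell growth. Log10 TGI (total growth inhibition) and log10 LC50 (50% net cell death) were derived too. Mean graph midpoints include insensitive lines at the highest concentration tested.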

[2] = system: K562; test: Growth inhibition of human K562 cells after 48 hrs by sulforhodamine B assay; details: K562, 48 h
Outline: (§1)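 NCI 60-human-tumor-cell-line panel, with compounds tested over a 5-log dose range. Values are taken from dose-response curves as log10 molar concentrations: GI50 is 50% net growth inhibition, TGI is total growth inhibition, and LC50 is 50% net cell death.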

[3] = Growth inhibition of human […] cells after 48 hrs by sulforhodamine B assay; outline: as §1
[4] = system: A549; test: Growth inhibition of human A549 cells after 48 hrs by sulforhodamine B assay; details: A549, 48 h; outline: as §1
[5] = system: HOP-62; test: Growth inhibition of human HOP62 cells after 48 hrs by sulforhodamine B assay; details: HOP-62, 48 h; outline: as §1
[6] = system: NCI-H23; test: Growth inhibition of human NCI-H23 cells after 48 hrs by sulforhodamine B assay; details: NCI-H23, 48 h; outline: as §1
[7] = system: NCI-H322M; test: Growth inhibition of human NCI-H322M cells after 48 hrs by sulforhodamine B assay; outline: as §1
[8] = system: NCI-H522; test: Growth inhibition of human NCI-H522 cells after 48 hrs by sulforhodamine B assay; details: NCI-H522, 48 h; outline: as §1
[9] = system: COLO 205; test: Growth inhibition of human COLO205 cells after 48 hrs by sulforhodamine B assay; details: COLO 205, 48 h; outline: as §1
[10] = system: HCT-116; test: Growth inhibition of human HCT116 cells after 48 hrs by sulforhodamine B assay; details: HCT-116, 48 h; outline: as §1
[11] = system: SW-620; test: Growth inhibition of human SW620 cells after 48 hrs by sulforhodamine B assay; details: SW-620, 48 h
Outline: (§2)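 Run in the NCI 60-human-tumour-cell-line panel, tested over a 5-log dose range. Dose–response curves gave three values per cell line, each as a log10 molar concentration: GI50 (50% inhibition of net cell growth), TGI (total inhibition of net growth) and LC50 (50% net cell death). The mean graph midpoint is the arithmetic mean over all lines, with insensitive lines entered at the highest concentration tested.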

[12] = system: SF-295; test: Growth inhibition of human SF295 cells after 48 hrs by sulforhodamine B assay; details: SF-295, 48 h; outline: as §1
[13] = system: SNB-19; test: Growth inhibition of human SNB19 cells after 48 hrs by sulforhodamine B assay; details: SNB-19, 48 h; outline: as §2
[14] = system: U-251; test: Growth inhibition of human U251 cells after 48 hrs by sulforhodamine B assay; details: U-251, 48 h; outline: as §2
[15] = system: M14; test: Growth inhibition of human M14 cells after 48 hrs by sulforhodamine B assay; details: M14, 48 h; outline: as §1
[16] = system: UACC-257; test: Growth inhibition of human UACC257 cells after 48 hrs by sulforhodamine B assay; details: UACC-257, 48 h; outline: as §2
[17] = system: OVCAR-3; test: Growth inhibition of human OVCAR-3 cells after 48 hrs by sulforhodamine B assay; details: OVCAR-3, 48 h; outline: as §1
[18] = system: OVCAR-4; test: Growth inhibition of human OVCAR4 cells after 48 hrs by sulforhodamine B assay; details: OVCAR-4, 48 h; outline: as §1
[19] = system: OVCAR-5; test: Growth inhibition of human OVCAR5 cells after 48 hrs by sulforhodamine B assay; details: OVCAR-5, 48 h; outline: as §1
[20] = system: OVCAR-8; test: Growth inhibition of human OVCAR8 cells after 48 hrs by sulforhodamine B assay; details: OVCAR-8, 48 h; outline: as §1
[21] = system: SK-OV-3; test: Growth inhibition of human SKOV3 cells after 48 hrs by sulforhodamine B assay; details: SK-OV-3, 48 h; outline: as §1
[22] = system: 786-0; test: Growth inhibition of human 786-0 cells after 48 hrs by sulforhodamine B assay; details: 786-0, 48 h; outline: as §1
[23] = system: CAKI-1; test: Growth inhibition of human Caki1 cells after 48 hrs by sulforhodamine B assay; details: CAKI-1, 48 h; outline: as §1
[24] = system: TK-10; test: Growth inhibition of human TK10 cells after 48 hrs by sulforhodamine B assay; details: TK-10, 48 h; outline: as §2
[25] = system: UO-31; test: Growth inhibition of human UO31 cells after 48 hrs by sulforhodamine B assay; details: UO-31, 48 h; outline: as §2
[26] = system: NCI/ADR-RES; test: Growth inhibition of human NCI/ADR-RES cells after 48 hrs by sulforhodamine B assay; outline: as §1
[27] = system: MDA-MB-231; test: Growth inhibition of human MDA-MB-231 cells after 48 hrs by sulforhodamine B assay; details: MDA-MB-231, 48 h; outline: as §1
[28] = system: MDA-MB-435; test: Growth inhibition of human MDA-MB-435 cells after 48 hrs by sulforhodamine B assay; details: MDA-MB-435, 48 h; outline: as §1
[29] = read-out: pLC50 (the source's name) (converted)

Compound: Nc1cc(N)c2nc(-c3ccccc3)c(Sc3ccc(F)cc3)nc2c1
- GI50 [1]: 38.9 µM
- LC50 [1]: > 100 µM
- TGI ([1]; read-out: pTGI (converted)): > 100 µM
- GI50 [2]: 39.8 µM
- LC50 [2]: > 100 µM
- TGI ([2]; read-out: pTGI (converted)): 38.9 µM
- GI50 [3]: 28.2 µM
- LC50 [3]: > 100 µM
- TGI ([3]; read-out: pTGI (converted)): 81.3 µM
- GI50 [4]: 13.5 µM
- LC50 [4]: 70.8 µM
- TGI ([4]; read-out: pTGI (converted)): 30.9 µM
- GI50 [5]: 16.6 µM
- LC50 [5]: 70.8 µM
- TGI ([5]; read-out: pTGI (converted)): 34.7 µM
- GI50 [6]: 19.1 µM
- LC50 (50% net cell kill concentration) [6]: 81.3 µM
- TGI ([6]; read-out: pTGI (converted)): 39.8 µM
- GI50 [7]: 20.4 µM
- LC50 [7]: 70.8 µM
- TGI ([7]; read-out: pTGI (converted)): 38 µM
- GI50 [8]: > 100 µM
- LC50 [8]: > 100 µM
- TGI ([8]; read-out: pTGI (converted)): > 100 µM
- GI50 [9]: 21.9 µM
- LC50 (50% net cell kill) [9]: > 100 µM
- TGI ([9]; read-out: pTGI (converted)): 47.9 µM
- GI50 [10]: 14.8 µM
- LC50 (concentration causing 50% net cell death) [10]: 55 µM
- TGI ([10]; read-out: pTGI (converted)): 28.2 µM
- GI50 [11]: 22.9 µM
- CC50 [11, 29]: > 100 µM
- TGI ([11]; read-out: pTGI (converted)): 50.1 µM
- GI50 [12]: 13.8 µM
- LC50 (50% net cell kill) [12]: 64.6 µM
- TGI ([12]; read-out: pTGI (converted)): 30.2 µM
- GI50 [13]: 20 µM
- LC50 [13]: 87.1 µM
- TGI ([13]; read-out: pTGI (converted)): 41.7 µM
- GI50 [14]: 16.2 µM
- LC50 (50% net cell kill) [14]: 61.7 µM
- TGI ([14]; read-out: pTGI (converted)): 31.6 µM
- GI50 [15]: 15.8 µM
- CC50 [15, 29]: 58.9 µM
- TGI ([15]; read-out: pTGI (converted)): 30.9 µM
- GI50 [16]: 16.6 µM
- CC50 [16, 29]: 60.3 µM
- TGI ([16]; read-out: pTGI (converted)): 31.6 µM
- GI50 [17]: 16.2 µM
- CC50 [17, 29]: 69.2 µM
- TGI ([17]; read-out: pTGI (converted)): 33.9 µM
- GI50 [18]: 22.9 µM
- CC50 [18, 29]: > 100 µM
- TGI ([18]; read-out: pTGI (converted)): 56.2 µM
- GI50 [19]: 19.1 µM
- CC50 [19, 29]: > 100 µM
- TGI ([19]; read-out: pTGI (converted)): 45.7 µM
- GI50 [20]: 16.6 µM
- CC50 [20, 29]: 72.4 µM
- TGI ([20]; read-out: pTGI (converted)): 34.7 µM
- GI50 [21]: 15.8 µM
- CC50 [21, 29]: 63.1 µM
- TGI ([21]; read-out: pTGI (converted)): 31.6 µM
- GI50 [22]: > 100 µM
- CC50 [22, 29]: > 100 µM
- TGI ([22]; read-out: pTGI (converted)): > 100 µM
- GI50 [23]: > 100 µM
- CC50 [23, 29]: > 100 µM
- TGI ([23]; read-out: pTGI (converted)): > 100 µM
- GI50 [24]: > 100 µM
- CC50 [24, 29]: > 100 µM
- TGI ([24]; read-out: pTGI (converted)): > 100 µM
- GI50 [25]: > 100 µM
- CC50 [25, 29]: > 100 µM
- TGI ([25]; read-out: pTGI (converted)): > 100 µM
- GI50 [26]: 16.6 µM
- CC50 [26, 29]: 72.4 µM
- TGI ([26]; read-out: pTGI (converted)): 34.7 µM
- GI50 [27]: 17.4 µM
- CC50 [27, 29]: 83.2 µM
- TGI ([27]; read-out: pTGI (converted)): 38 µM
- GI50 [28]: 16.2 µM
- CC50 [28, 29]: 66.1 µM
- TGI ([28]; read-out: pTGI (converted)): 33.1 µM
